Screening data (PubChem)
SUMO Mot1 rescue: SUMOylation pathway inhibition by Mot1-301 growth rescue | S. cerevisiae Mot1-301 growth rescue, ATP luminescence, 38.5C; percent above DMSO median, 100 means doubled | growth rescue, % at 18.8 µM | 1% of 320,000 active;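 active = every valid replicate shows activation above 250% relative to neutral control wells; inactive = the rest, any valid replicate at or below 250%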;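 also: OY570 slx delta 5 strain wells were the positive control but not used for scaling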
PglD DTNB: blocks C. jejuni PglD acetyltransferase activity. 0.098% of 360,000 active. purified PglD enzyme, DTNB colorimetric CoA detection. inhibition, % at 12.5 µM. AID 602405; in the data active = inhibition above about 16%, passing the limit was not always enough; inconclusive = no clear call, values can overlap the other calls
CR mimetic SO: caloric restriction mimetics inhibiting age-related superoxide in yeast | S. cerevisiae aged cells, superoxide DHE fluorescence; active compounds read low | superoxide response (% of plate mean), % at 10 µM | 0.18% of 330,000 active | AID 2690;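 active = superoxide response under a set limit, about three screen SD below normal, cut at about 65% in these data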;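 also: yeast aged for seven days with compound at 30 °C before DHE staining; 100% = average MFI of all compound-treated wells on the plate with controls excluded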
Ecoli rRNA inh: inhibits bacterial ribosomal RNA function over humanized ribosomes | E. coli WT GFP vs humanized-ribosome RFP mutants, fluorescence, 24 h; active compounds read low; DMSO median 0, no signal -100 | 1.6% of 350,000 active | GFP signal change (wild-type ribosome), % (concentration not given with the values);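 active = significant combined selectivity score with lowered wild-type GFP, culture density cut under 30%, mutant RFP and density less affected; inactive = any of these conditions unmet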
Cneo AK release: causes C. neoformans cell lysis; adenylate kinase release luminescence, 4 h; normalised: neutral wells 0, clomiphene wells 100; 0.2% of 360,000 active; lysis activity, % at 15 µM;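 active = mean lysis activity across replicates of at least 80%, whatever share of replicates individually reach that level; inactive = mean lysis activity below 80%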
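Material: C. neoformans cells; Schedule: 4 h static compound exposure, 37 °C, read 1 h post-reagent; Measured by: adenylate kinase release luminescence; Read-out: signal increase indicating cell lysis; Controls: Clomiphene as positive lysis control.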
PglD inh SP: confirmation of Campylobacter jejuni PglD acetyltransferase inhibitors | inhibition, % at 20 µM | shares compounds with PglD DTNB | Purified C. jejuni PglD, DTNB absorbance 412 nm | 320 tested, under 10 active;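 active = mean inhibition across replicates of at least 20% with every single replicate also at 20% or more; inconclusive = mean inhibition at least 20% but some replicate falls below 20%; inactive = mean inhibition under 20% and not all replicates reach it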;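 also: initial rate of CoA release by acetyl transfer from AcCoA to the UDP-4-amino sugar; 0% = median of neutral control wells and 100% = median of positive control wells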
AID977621: wild-type E. coli growth inhibition versus H69 humanized strain – H69 mutant RFP, wild-type GFP, cherry-pick, dose response | activity change, negative = inhibition at 50 µM | fluorescence, 24 h | shares compounds with Ecoli rRNA inh | AID 977621 | 1,900 tested, under 10 active;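 active = Wild-type ribosome reporter drop at least double the humanized mutant ribosome reporter drop, growth loss under a set limit; inconclusive = no clear call, values can overlap the other calls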;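 also: wild-type GFP and H69 mutant RFP strains grown together 50/50 in each well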
Active calls of the source: *; ? = inconclusive; / = no result shown. Only some compounds are listed: those with a hit (about 2.2% of all), similar ones and a draw of the others.

SMILES	SUMO Mot1 rescue	PglD DTNB	CR mimetic SO	Ecoli rRNA inh	Cneo AK release	AID977621	others
CCCNS(=O)(=O)c1ccc(OCC(=O)N2CCN(Cc3ccc4c(c3)OCO4)CC2)c(C)c1	125	/	94	-2	/	/
CC(=O)OC1N=C(c2ccccc2Cl)c2cc(Br)ccc2NC1=O (stereo unspecified)	23	/	112	-20*	/	-14
O=C(Cc1ccccn1)N1CCCCN2[C@@H](CO)[C@H](c3ccc(Br)cc3)[C@@H]2C1	/	2	/	2	-1	/
CCOC(=O)[C@]12Cc3ccccc3[C@H]1N(C)C(=O)c1cc(OC)ccc12	/	/	/	-20*	/	-16
COc1cccc(-c2ccc3n(c2=O)C[C@@H]2[C@@H](CO)[C@H](C(=O)O)[C@H]3N2Cc2ccccc2F)c1	/	/	/	3	/	/
CCCNS(=O)(=O)c1ccc(OCC(=O)N2CCN(Cc3ccc4c(c3)OCO4)CC2)cc1	-19	29*	98	/	-2	/	PglD inh SP=8
CCOC(=O)c1c(C)n(Cc2ccccc2)c2ccc(O)cc12	10	/	98	-27*	/	-16
FC(F)(F)CN1C[C@@H]2N[C@H](C1)C2c1ccc(Br)cc1 (stereo partly specified)	/	/	/	-1	/	/
Cc1cc(C)cc(N2C(=O)/C(=C\c3ccc(N4CCN(C)CC4)o3)C(=O)NC2=S)c1	12	76*	93	/	4	/	PglD inh SP=-1
CCOP(=O)(Cc1ccc(C(=O)CC)o1)OCC	-7	-7	109	4	-1	/
CCCCn1c(NS(=O)(=O)c2ccc(C)cc2)c(C(=O)OCC)c2nc3ccccc3nc21	0	7	87	-22*	2	?
COC(=O)[C@@H]1[C@@H](CO)[C@@H]2Cn3c(ccc(C4=CCCC4)c3=O)[C@H]1N2Cc1ccccn1	/	-1	/	1	-5	/
